Source: ChEMBL document CHEMBL3392986, “Hydroxamic acids block replication of hepatitis C virus” (J Med Chem, 2015)

Experiments:
Hepatitis C virus [1] = experiment: Antiviral activity against HCV genotype 1b infected in human Huh7 cells after 3 days by luciferase reporter gene assay; type: functional, cell-based, Hepacivirus hominis; conditions: Huh-7, 72 h
[2] = Cytotoxicity against human HuH7 cells assessed as inhibition of cell viability after 3 days by CellTiter 96 assay
[3] = Therapeutic index, ratio of CC50 for human HuH7 cells to EC50 for HCV genotype 1b infected in human Huh7 cells
[4] = Cytotoxicity against human HuH7 cells assessed as inhibition of cell viability at 10 uM after 3 days by CellTiter 96 assay; type: cell-based, Huh-7; conditions: read-out: INH
Summary of the method: (§1)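 Replicon cells plated at 6 X 10^3 per well and treated the next day with compound in DMSO, DMSO alone or nothing for three days at 37 °C/5% CO2. Viability measured by CellTiter 96 AQueous One, absorbance 450 nm. Percent inhibition is the average of triplicate wells.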

Hepatitis C virus [5] = experiment: Antiviral activity against HCV genotype 1b infected in human Huh7 cells at 10 uM after 3 days by luciferase reporter gene assay; type: functional, Hepacivirus hominis; conditions: Huh-7, 72 h
Summary of the method: (§2)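 Subgenomic luciferase replicon cells seeded at 6 X 10^3 per well. Next day, medium containing compound in DMSO, or DMSO alone, was added. After three days, luciferase read with ViViRen live-cell substrate. Percent inhibition is the triplicate average; 2mA served as control in single-dose runs.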

Hepatitis C virus [6] = experiment: Antiviral activity against HCV genotype 1b infected in human Huh7 cells assessed as reduction in viral RNA level at 2 uM after 3 days by RT-qPCR; type: functional, Hepacivirus hominis, Huh-7; parameters: scale not given: the % may be the effect or the level left
Summary of the method: (§3)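 Replicon-bearing Huh7 cells, 6 X 10^3 per well, exposed to compound in DMSO or DMSO alone for three days at 37 °C/5% CO2. Replicon RNA quantified by TaqMan Cells-to-CT RT-qPCR with NS5B primers/probe, using GAPDH in parallel wells as reference. Level relative to DMSO-treated cells calculated as 2-∆∆CT. Triplicate wells.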

Hepatitis C virus [7] = experiment: Antiviral activity against HCV genotype 1b infected in human Huh7 cells assessed as reduction in viral RNA level at 0.5 uM after 3 days by RT-qPCR; type: functional, Hepacivirus hominis, Huh-7; parameters: scale not given: the % may be the effect or the level left; conditions: in the assay text read “2 uM” for “0.5 uM”; summary of the method: as §3
Hepatitis C virus [8] = experiment: Antiviral activity against HCV genotype 1b infected in human Huh7 cells at 1 uM after 3 days by luciferase reporter gene assay; type: functional, Hepacivirus hominis; conditions: Huh-7, 72 h; summary of the method: as §2
[9] = Cytotoxicity against human HuH7 cells assessed as inhibition of cell viability at 1 uM after 3 days by CellTiter 96 assay; type: cell-based, Huh-7; conditions: read-out: INH; summary of the method: as §1

SMILES | EC50 (Hepatitis C virus [1]) | CC50 at 72 h [2] | selectivity ratio ([3]; HuH7 cells) | cytotoxicity at 72 h, 10 µM [4] | inhibition at 10 µM (Hepatitis C virus [5]) | other results
O=C(O)c1sc2ccccc2c1S(=O)(=O)c1ccccc1 |  |  |  | 2% | 19% | 
O=C(NO)c1cc2cc(C(F)(F)F)ccc2s1 |  |  |  | 0% | 94% | inhibition at 1 µM (Hepatitis C virus [8]): 16%; cytotoxicity at 72 h, 1 µM [9]: 10%
O=C(NO)c1cn(-c2ccccc2)c2ccccc12 |  |  |  |  | 11% | 
O=C(/C=C/c1ccccn1)NO |  |  |  | 1% | 58% | 
COc1ccc(Cn2ccc3ccc(C(=O)NO)cc32)cc1 | 1.8 µM | 11 µM | 6 |  |  | 
O=C(NO)c1c[nH]c2ccccc12 |  |  |  |  | 0% | 
O=C(NO)c1cc2ccc(C(F)(F)F)cc2s1 |  |  |  | 13% | 83% | inhibition at 1 µM (Hepatitis C virus [8]): 0%; cytotoxicity at 72 h, 1 µM [9]: 4%
O=C(NCC1(c2nc(-c3ccccc3)cs2)CCOCC1)c1cccc(-c2noc(C(F)(F)F)n2)c1 |  |  |  | 21% | 22% | 
O=C(/C=C/c1ccc(C(F)(F)F)nc1)NO | 0.4 µM | 19 µM | 48 |  |  | 
O=C(/C=C/c1ccc(C(F)(F)F)cn1)NO | 0.38 µM | 13 µM | 34 |  |  | 
O=C(/C=C/c1cccc(S(=O)(=O)Nc2ccccc2)c1)NO [BELINOSTAT] | 0.12 µM | 0.68 µM |  |  |  | selectivity ratio ([3]; huh-7): 6
O=C(O)/C=C/c1ccc(C(F)(F)F)cc1 |  |  |  | 0% | 19% | 
COc1ccc(/C=C/C(=O)NO)cc1 |  |  |  | 0% | 15% | 
COC(=O)c1sc2ccccc2c1S(=O)(=O)c1ccccc1 |  |  |  | 0% | 5% | 
O=C(/C=C/c1cccc(C(F)(F)F)c1)NO |  |  |  | 6% | 43% | 
O=C(/C=C/c1ccc(C(F)(F)F)cc1F)NO | 0.12 µM | 14 µM | 117 |  |  | 
Cc1ccc(/C=C/C(=O)NO)cc1 |  |  |  | 0% | 15% | 

More lines, main results first:

EC50 (Hepatitis C virus [1]) | SMILES | CC50 at 72 h [2] | selectivity ratio ([3]; HuH7 cells) | cytotoxicity at 72 h, 10 µM [4] | inhibition at 10 µM (Hepatitis C virus [5]) | other results
3.7 µM | O=C(NO)c1cc2ccc([N+](=O)[O-])cc2s1 | 54 µM | 15 |  |  | 
0.078 µM | O=C(/C=C/c1ccc(Cl)cc1Cl)NO [CINNAMIC ACID HYDROXAMATE] | 8.1 µM | 104 |  |  | 
0.69 µM | O=C(NO)c1cc2cc(Cl)ccc2s1 | 27 µM | 39 |  |  | Activity (Hepatitis C virus [6]): 75%; Activity (Hepatitis C virus [7]): 75%
6 µM | O=C(/C=C/c1ccc(Cl)cc1)NO | > 50 µM | > 8 |  |  | 
0.86 µM | O=C(/C=C/c1ccccc1)NO | 39 µM |  |  |  | selectivity ratio ([3]; huh-7): 45
1 µM | O=C(NO)c1cc2ccccc2s1 | 28 µM | 28 |  |  | 
2.4 µM | O=C(NO)c1cc2cc([N+](=O)[O-])ccc2s1 | 34 µM | 14 |  |  | 
1.8 µM | O=C(NO)c1cc2ccccc2o1 | 54 µM | 30 |  |  | 
